Reference: ChEMBL document CHEMBL2331329, “Synthesis and biological evaluation of 2-(alkoxycarbonyl)-3-anilinobenzo[b]thiophenes and thieno[2,3-b]pyridines as new potent anticancer agents” (J Med Chem, 2013)
Active and inactive are the calls of the source. The calls are words filed in the database; no cut-off is given here.

Legend:
[1] = test system: HeLa; experiment: Induction of apoptosis in human HeLa cells assessed as Mcl-1 phosphorylation at 10 to 100 nM after 24 hrs by Western Blot analysis; type: functional, cell-based
Summary of the method: (§1)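 HeLa cells exposed to 10 or 100 nM for 24 or 48 h, washed in ice-cold PBS, lysed on ice 30 min, spun at 15000g at 4 °C. 20 μg protein run on 7.5–15% SDS–PAGE, blotted to PVDF, blocked overnight at 4 °C. Primary antibodies 2 h at room temperature, peroxidase secondary 60 min, ECL detection, β-actin reprobe as loading control.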

[2] = test system: A549; experiment: Ratio of Combretastatin A-4 IC50 to compound IC50 for human A549 cells; type: functional
[3] = test system: HeLa; experiment: Induction of apoptosis in human HeLa cells assessed as caspase-3 cleavage at 10 to 100 nM after 24 to 48 hrs by Western Blot analysis; type: functional, cell-based; summary of the method: as §1
[4] = test system: HeLa; experiment: Induction of apoptosis in human HeLa cells assessed as mitochondrial membrane depolarization at 10 to 100 nM by JC-1 staining; type: functional, cell-based; conditions: TDE = time-dependent effect
Summary of the method: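 HeLa cells treated 24 or 48 h, then stained with the potentiometric dye JC-1. Proportion of cells with depolarised mitochondria read by flow cytometry. Mean ± SEM of three independent experiments.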

[5] = organism: Bos taurus; experiment: Displacement of [3H]colchicine from bovine brain tubulin at 5 uM after 20 mins by turbidimetric analysis
[6] = Antitumor activity against mouse BNL 1ME A.7R.1 cells xenografted in Balb/c mouse assessed as reduction in tumor growth at 5 mg/kg, ip QD for 7 days; type: functional; parameters: scale not given: the % may be the effect or the level left; conditions: route intraperitoneal
Summary of the method: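 Male Balb/c mice, 8 weeks old, given 10^7 syngeneic BNL 1ME A.7R.1 hepatoma cells subcutaneously in the dorsal region in 200 μL PBS. Randomised to groups of five. Dosed intraperitoneally once daily for 7 days at 5 mg/kg in 0.9% NaCl with 5% PEG 400 and 0.5% Tween 80, against vehicle and CA-4P. Tumours measured daily by caliper, V = AB2/2; body weight recorded. Mean ± SEM.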

[7] = test system: HeLa; experiment: Induction of apoptosis in human HeLa cells assessed as early apoptotic cells after 24 to 48 hrs by annexin V-FITC/Propidium iodide staining-based flow cytometry; type: functional, cell-based
Summary of the method: (§2)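 HeLa cells treated 24 or 48 h, then co-labelled with annexin-V–FITC and propidium iodide. Flow cytometry with 488 nm excitation and emission at 525 nm (FITC) and 585 nm (PI); early apoptotic cells counted as annexin-V+/PI−. Mean ± SEM of three independent experiments.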

[8] = organism: Bos taurus; experiment: Displacement of [3H]colchicine from bovine brain tubulin at 1 uM after 20 mins by turbidimetric analysis
[9] = test system: HeLa; experiment: Induction of apoptosis in human HeLa cells assessed as ROS production at 10 to 100 nM after 24 to 48 hrs by HE staining-based flow cytometry relative to control; type: functional, cell-based
Summary of the method: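 HeLa cells treated 24 or 48 h, then stained with H2-DCFDA or hydroethidine. ROS read by flow cytometry against untreated control. Mean ± SEM of three independent experiments.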

[10] = test system: HT-29; experiment: Cell cycle arrest in human HT-29 cells assessed as accumulation at G2/M phase at >20 nM after 24 hrs by propidium iodide staining-based flow cytometry; type: functional
Summary of the method: (§3)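 Jurkat, HT-29 and HeLa cells in exponential growth (5 × 10^5 cells) treated 24 h at a range of concentrations. Fixed in ice-cold 70% ethanol, lysed with buffer containing RNase A and 0.1% Triton X-100, stained with propidium iodide. DNA content read by flow cytometry and the percentage of cells per cycle phase derived from DNA histograms.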

[11] = test system: HL-60; experiment: Ratio of Combretastatin A-4 IC50 to compound IC50 for human HL60 cells; type: functional
[12] = test system: Jurkat; experiment: Cell cycle arrest in human Jurkat cells assessed as accumulation at G2/M phase at 20 nM after 24 hrs by propidium iodide staining-based flow cytometry; type: functional; summary of the method: as §3
[13] = test system: HT-29; experiment: Cell cycle arrest in human HT-29 cells assessed as accumulation at G2/M phase at 20 nM after 24 hrs by propidium iodide staining-based flow cytometry; type: functional; summary of the method: as §3
[14] = Cytotoxicity against mouse BNL 1ME A.7R.1 cells; type: functional, cell-based
[15] = test system: Jurkat; experiment: Cell cycle arrest in human Jurkat cells assessed as accumulation at G2/M phase after 24 hrs by propidium iodide staining-based flow cytometry; type: functional; summary of the method: as §3
[16] = Cytotoxicity against human CEM/VBL100 cells after 72 hrs by MTT assay; type: functional, cell-based; conditions: CEM/VBL100, 72 h
Summary of the method: (§4)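 MTT viability test: 8 × 10^3 cells per well settled 18 h at 37 °C, 5% CO2, then given fresh medium with compound (from 10 mM DMSO stocks, final DMSO ≤0.25%) for 72 h. […] CEMVbl-100 is a vinblastine-selected P-gp line; LoVoDoxo is grown in Ham's F12 with 0.1 μg/mL doxorubicin. Resistance index = resistant IC50/parental IC50.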

[17] = Cytotoxicity against human A549-T12 cells after 72 hrs by MTT assay; type: functional, cell-based; conditions: A549, 72 h
Summary of the method: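 Mean ± SE of at least three independent experiments. Resistance ratio = IC50 in resistant line/IC50 in nonresistant line.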

[18] = test system: HT-29; experiment: Cytotoxicity against human HT-29 cells after 72 hrs by MTT assay; type: functional, cell-based; conditions: HT-29, 72 h
[19] = test system: HeLa; experiment: Ratio of Combretastatin A-4 IC50 to compound IC50 for human HeLa cells; type: functional
[20] = test system: LoVo; experiment: Cytotoxicity against human LoVo cells after 72 hrs by MTT assay; type: functional, cell-based; summary of the method: as §4
[21] = test system: HeLa; experiment: Induction of apoptosis in human HeLa cells assessed as early apoptotic cells at 10 to 100 nM by annexin V-FITC and propidium iodide staining-based flow cytometry; type: functional, cell-based; conditions: TDE = time-dependent effect; summary of the method: as §2
[22] = Inhibition of bovine brain tubulin polymerization after 20 mins by turbidimetric analysis; parameters: species or system Bos taurus
Summary of the method: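 Bovine brain tubulin (10 μM) preincubated with varying compound concentrations in glutamate buffer at 30 °C, chilled to 0 °C, 0.4 mM GTP added, then warmed to 30 °C in a recording spectrophotometer.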

[23] = test system: CCRF-CEM; experiment: Cytotoxicity against human CEM cells after 72 hrs by MTT assay; type: functional, cell-based; summary of the method: as §4
[24] = test system: PBL; experiment: Cytotoxicity against human PHA-stimulated PBL cells after 72 hrs by MTT assay; type: cell-based
Summary of the method: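 Peripheral blood lymphocytes from healthy donors isolated on a Lymphoprep gradient and rested overnight in RPMI-1640 with 10% FBS. Nonadherent cells at 5 × 10^5 cells/mL, with 2.5 μg/mL PHA for proliferating cultures or without it for resting ones. Compound exposure 72 h, viability by MTT. Mean ± SEM of three experiments.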

[25] = test system: HeLa; experiment: Induction of apoptosis in human HeLa cells assessed as Bcl-XL phosphorylation at 10 to 100 nM after 24 to 48 hrs by Western Blot analysis; type: functional, cell-based; summary of the method: as §1
[26] = test system: Jurkat; experiment: Ratio of Combretastatin A-4 IC50 to compound IC50 for human Jurkat cells; type: functional
[27] = test system: MCF7; experiment: Ratio of Combretastatin A-4 IC50 to compound IC50 for human MCF7 cells; type: functional
[28] = test system: HeLa; experiment: Cell cycle arrest in human HeLa cells assessed as increase in activated cdc25 level at 10 to 100 nM after 24 to 48 hrs by Western Blot analysis; type: functional, cell-based; summary of the method: as §1
[29] = test system: HeLa; experiment: Induction of apoptosis in human HeLa cells assessed as caspase-9 cleavage at 10 to 100 nM after 24 to 48 hrs by Western Blot analysis; type: functional, cell-based; summary of the method: as §1

COC(=O)c1sc2cc(OC)ccc2c1Nc1cc(OC)c(OC)c(OC)c1
Activity [1]: Active | Ratio IC50 [2]: 2 | Activity [3]: Active | Activity [4]: tde | inhibition [5]: 98% | Activity [6]: 68.5% | Activity [7]: Dose-dependent effect | inhibition [8]: 85% | Activity [9]: Active | Activity [10]: >80% | Ratio IC50 [11]: 2 | Activity [12]: Active | Activity [13]: Active | IC50 [14]: 2.1 nM | Activity [15]: Dose-dependent effect | IC50 [16]: 1.3 nM | IC50 [17]: 12.6 nM | IC50 [18]: 0.9 nM | Ratio IC50 [19]: 2 | IC50 [20]: 0.3 nM | Activity [21]: tde | IC50 [22]: 880 nM | IC50 [23]: 3.2 nM | IC50 [24]: > 10000 nM | Activity [25]: Active | Ratio IC50 [26]: 2 | Ratio IC50 [27]: 2 | Activity [28]: Active | Activity [29]: Active
